{"source": "paper PMC5665024", "about": "(Chemical research in toxicology, 2017)", "key": {"pol λ binding to DNA": {"molecular_target": "T1, pol λ binding to DNA (Homo sapiens, UniProt Q9UGP5)", "T1 sequence (Q9UGP5 1-575)": "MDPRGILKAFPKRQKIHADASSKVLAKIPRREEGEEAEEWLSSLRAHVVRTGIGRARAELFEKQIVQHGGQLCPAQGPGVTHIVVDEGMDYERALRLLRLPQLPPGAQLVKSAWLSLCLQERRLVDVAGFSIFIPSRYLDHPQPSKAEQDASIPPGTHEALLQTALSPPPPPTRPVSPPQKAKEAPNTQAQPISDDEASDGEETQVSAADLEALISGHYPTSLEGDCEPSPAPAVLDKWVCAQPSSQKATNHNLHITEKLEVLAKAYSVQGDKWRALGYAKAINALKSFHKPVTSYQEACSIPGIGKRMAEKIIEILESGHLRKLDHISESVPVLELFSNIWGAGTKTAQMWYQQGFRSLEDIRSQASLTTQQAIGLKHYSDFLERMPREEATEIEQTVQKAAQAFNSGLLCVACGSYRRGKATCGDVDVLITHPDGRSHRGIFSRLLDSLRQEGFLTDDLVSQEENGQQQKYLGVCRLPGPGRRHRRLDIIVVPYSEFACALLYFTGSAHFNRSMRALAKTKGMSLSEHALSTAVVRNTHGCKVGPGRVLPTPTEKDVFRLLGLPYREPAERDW", "experiment": "Polymerase–DNA interaction, electrophoretic mobility shift assay, pol λ", "details": "for inhibition of DNA binding to polymerase (EMSA): honokiol up to 200 μM, polymerase in excess of DNA"}, "[1]": {"experiment": "Solubility limit of honokiol in polymerase buffer", "assay_type": "physicochemical"}, "[2]": {"tested_on": "HL60 promyelocytic leukemia cells", "details": "mice xenografted with HL60 promyelocytic leukemia cells; cited from earlier work"}, "PANC1 cells": {"tested_on": "PANC1 cells", "experiment": "MTS assay of cell proliferation, PANC1", "assay_type": "cell-based, human", "details": "for IC50: Homo sapiens; for −log(IC50) (95% CI): tested compound alone", "summary_of_the_method": "(§1)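 Cells grown in DMEM with 10% FBS at 37 °C and 5% CO2. Plated at 5 × 10^3 per well, grown 24 h, then exposed 24 or 72 h to test compound alone or in pairs: 10 μM bleomycin-type or 250 μM alkylating agent added to the lignan, or 10 μM lignan added to either. DMSO 0.2% final; vehicle controls. MTS/PMS for 4 h; A492; cell-free background. Triplicate; IC50 fit, 95% CI.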"}, "[3]": {"details": "cited from earlier work"}, "KF(exo-) binding to DNA": {"molecular_target": "KF(exo-) binding to DNA (Escherichia coli, UniProt P00582, D355A/E357A)", "experiment": "Polymerase–DNA interaction, electrophoretic mobility shift assay, KF", "design": "species or system E. coli", "details": "native PAGE"}, "[4]": {"molecular_target": "human DNA polymerase β (pol β) (Homo sapiens, UniProt P06746)", "experiment": "Steady-state primer extension assay, pol β", "assay_type": "biochemical"}, "GM12878 cells": {"tested_on": "GM12878 cells", "experiment": "MTS assay of cell proliferation, GM12878", "assay_type": "cell-based, human", "details": "Homo sapiens, 24 h, GM12878, 24 h incubation", "summary_of_the_method": "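Lymphoblasts grown in RPMI 1640 with 15% FBS at 37 °C and 5% CO2. Plated at 5 × 10^3 per well, grown 24 h, then exposed 24 or 72 h to test compound alone or with 10 μM lignan inhibitor added. DMSO 0.2% final; vehicle controls. MTS/PMS in PBS pH 7.2 for 4 h at 37 °C; A492; cell-free background. Triplicate; normalized absorbance fitted for IC50 with 95% CI.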"}, "MCF7 cells": {"tested_on": "MCF7 cells", "experiment": "MTS assay of cell proliferation, MCF7", "assay_type": "cell-based, human", "details": "for IC50: Homo sapiens; for −log(IC50) (95% CI): tested compound alone", "summary_of_the_method": "as §1"}, "[5]": {"molecular_target": "DNA polymerase I from E. coli (Klenow fragment), Kf(exo-) (Escherichia coli, UniProt P00582, D355A/E357A)", "experiment": "Steady-state primer extension assay, Kf", "assay_type": "biochemical"}, "A549 cells": {"tested_on": "A549 cells", "experiment": "MTS assay of cell proliferation, A549", "assay_type": "cell-based, human", "details": "A549, 24 h", "summary_of_the_method": "as §1"}, "pol β binding to DNA": {"molecular_target": "pol β binding to DNA (Homo sapiens, UniProt P06746)", "experiment": "Polymerase–DNA interaction, electrophoretic mobility shift assay, pol β", "details": "for inhibition of DNA binding to polymerase (EMSA): honokiol up to 200 μM, polymerase in excess of DNA"}, "pol η binding to DNA": {"molecular_target": "T2, pol η binding to DNA (Homo sapiens, UniProt Q9Y253)", "T2 sequence (Q9Y253 1-713)": "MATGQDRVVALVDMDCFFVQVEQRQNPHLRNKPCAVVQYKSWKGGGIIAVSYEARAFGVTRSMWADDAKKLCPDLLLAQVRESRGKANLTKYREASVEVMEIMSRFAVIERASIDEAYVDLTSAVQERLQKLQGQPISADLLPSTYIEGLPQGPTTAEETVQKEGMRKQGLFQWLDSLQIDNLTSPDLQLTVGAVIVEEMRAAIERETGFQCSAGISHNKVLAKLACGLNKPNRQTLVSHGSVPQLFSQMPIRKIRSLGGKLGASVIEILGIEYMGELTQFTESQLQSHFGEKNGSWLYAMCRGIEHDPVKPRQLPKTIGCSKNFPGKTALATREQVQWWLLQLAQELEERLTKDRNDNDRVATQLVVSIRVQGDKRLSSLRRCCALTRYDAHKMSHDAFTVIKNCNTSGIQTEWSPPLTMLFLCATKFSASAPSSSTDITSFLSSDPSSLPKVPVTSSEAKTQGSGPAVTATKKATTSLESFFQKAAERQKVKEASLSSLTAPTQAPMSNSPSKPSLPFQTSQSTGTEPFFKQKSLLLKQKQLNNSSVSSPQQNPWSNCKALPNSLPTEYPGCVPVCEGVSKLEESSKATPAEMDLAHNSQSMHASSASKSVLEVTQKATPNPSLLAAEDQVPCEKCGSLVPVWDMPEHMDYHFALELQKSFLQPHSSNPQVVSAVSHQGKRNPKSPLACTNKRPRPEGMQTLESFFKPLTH", "experiment": "Polymerase–DNA interaction, electrophoretic mobility shift assay, pol η", "details": "native PAGE"}, "[6]": {"molecular_target": "T3, human DNA polymerase λ (pol λ) (Homo sapiens, UniProt Q9UGP5)", "T3 sequence (Q9UGP5 1-575)": "T1 sequence (Q9UGP5 1-575)", "experiment": "Steady-state primer extension assay, pol λ", "assay_type": "biochemical"}, "[7]": {"details": "eq 3, factor on Km/Ki, 95% confidence limits"}, "[8]": {"details": "eq 3, residual catalysis with HNL bound, 95% confidence limits"}}, "note": "pEC50, pIC50, pKi: −log10 of the molar value. Where two headings read alike, the source gives them in different places."}
{"smiles": "C=CCc1ccc(O)c(-c2ccc(O)c(CC=C)c2)c1", "note": "[HNL, 2-(4-hydroxy-3-prop-2-enyl-phenyl)-4-prop-2-enyl-phenol]", "values": [{"measurement": "pKi", "setting": "pol λ binding to DNA", "result": "< 3.30"}, {"measurement": "inhibition of DNA binding to polymerase (EMSA)", "setting": "pol λ binding to DNA; listed as Honokiol", "result": "does not inhibit DNA binding"}, {"measurement": "inhibition of DNA binding to polymerase (EMSA)", "setting": "pol λ binding to DNA; listed as honokiol", "result": "did not inhibit the binding of the DNA to the polymerase"}, {"measurement": "solubility", "setting": "[1]", "result": 200, "unit": "µM"}, {"measurement": "prolonging life in xenografted mice", "setting": "[2]", "result": "effective in prolonging life"}, {"measurement": "IC50", "setting": "PANC1 cells; PANC-1, 24 h, read-out: −log(IC50) (95% CI), PANC1, 24 h, tested compound alone (converted)", "result": 20, "unit": "µM"}, {"measurement": "IC50", "setting": "PANC1 cells; PANC-1, 72 h, read-out: −log(IC50) (95% CI), PANC1, 72 h, tested compound alone (converted)", "result": 7.94, "unit": "µM"}, {"measurement": "−log(IC50) (95% CI)", "setting": "PANC1 cells; PANC1, 24 h", "result": "4.6 (4.5, 4.8)"}, {"measurement": "−log(IC50) (95% CI)", "setting": "PANC1 cells; PANC1, 72 h", "result": "4.8 (4.7, 4.9)"}, {"measurement": "crossing of blood–brain and blood–cerebrospinal fluid barriers", "setting": "[3]", "result": "crosses the blood–brain and blood–cerebrospinal fluid barriers"}, {"measurement": "inhibition of DNA binding to polymerase (EMSA)", "setting": "KF(exo-) binding to DNA", "result": "does not inhibit DNA binding"}, {"measurement": "pIC50", "setting": "[4]", "result": 6.22}, {"measurement": "pKi", "setting": "[4]; Ki, hyperbolic mixed-type inhibition fit (eq 3), vs dCTP, 95% confidence limits", "result": 5.40}, {"measurement": "α", "setting": "[4]; [7]", "result": "0.55 (0.31, 0.79)"}, {"measurement": "β", "setting": "[4]; [8]", "result": "0.20 (0.15, 0.25)"}, {"measurement": "inhibition mechanism versus dCTP", "setting": "[4]; steady-state kinetic analysis", "result": "mixed-type noncompetitive"}, {"measurement": "pEC50", "setting": "GM12878 cells; another study", "result": "< 4.00"}, {"measurement": "pEC50", "setting": "GM12878 cells; one study", "result": "< 3.00"}, {"measurement": "IC50", "setting": "MCF7 cells; MCF7, 24 h, read-out: −log(IC50) (95% CI), MCF7, 24 h, tested compound alone (converted)", "result": 20, "unit": "µM"}, {"measurement": "IC50", "setting": "MCF7 cells; MCF7, 72 h, read-out: −log(IC50) (95% CI), MCF7, 72 h, tested compound alone (converted)", "result": 15.8, "unit": "µM"}, {"measurement": "−log(IC50) (95% CI)", "setting": "MCF7 cells; MCF7, 24 h", "result": "4.8 (4.7, 4.8)"}, {"measurement": "−log(IC50) (95% CI)", "setting": "MCF7 cells; MCF7, 72 h", "result": "4.9 (4.8, 5.0)"}, {"measurement": "pIC50", "setting": "[5]", "result": 4.10}, {"measurement": "pKi", "setting": "[5]", "result": 4.59}, {"measurement": "α", "setting": "[5]; [7]", "result": "0.48 (0.23, 0.74)"}, {"measurement": "β", "setting": "[5]; [8]", "result": "0.16 (0.09, 0.23)"}, {"measurement": "inhibition mechanism versus dCTP", "setting": "[5]; steady-state kinetic analysis", "result": "mixed-type noncompetitive"}, {"measurement": "−log(IC50) (95% CI)", "setting": "A549 cells; tested compound alone", "result": "4.6 (4.5, 4.8)"}, {"measurement": "IC50", "setting": "A549 cells; Homo sapiens, read-out: −log(IC50) (95% CI), A549, 24 h, tested compound alone (converted)", "result": 25.1, "unit": "µM"}, {"measurement": "pKi", "setting": "pol β binding to DNA", "result": "< 3.30"}, {"measurement": "inhibition of DNA binding to polymerase (EMSA)", "setting": "pol β binding to DNA; listed as Honokiol", "result": "does not inhibit DNA binding"}, {"measurement": "inhibition of DNA binding to polymerase (EMSA)", "setting": "pol β binding to DNA; listed as honokiol", "result": "did not inhibit the binding of the DNA to the polymerase"}, {"measurement": "inhibition of DNA binding to polymerase (EMSA)", "setting": "pol η binding to DNA", "result": "does not inhibit DNA binding"}, {"measurement": "pIC50", "setting": "[6]", "result": 6.10}, {"measurement": "pKi", "setting": "[6]", "result": 5.08}, {"measurement": "α", "setting": "[6]; [7]", "result": "0.51 (0.24, 0.78)"}, {"measurement": "β", "setting": "[6]; [8]", "result": "0.07 (0.02, 0.12)"}, {"measurement": "inhibition mechanism versus dCTP", "setting": "[6]; steady-state kinetic analysis", "result": "mixed-type noncompetitive"}]}
